Drawing on ChEMBL document CHEMBL4339207, “Kinase inhibitions in pyrido[4,3-h] and [3,4-g]quinazolines: Synthesis, SAR and molecular modeling studies” (Bioorg Med Chem, 2019), this text covers Activity and IC50 for six compounds.

In assay [1] the target is Dual specificity protein kinase CLK1 (Mus musculus) (UniProt P22518). The assay can be described thus: Inhibition of recombinant mouse CLK1 expressed in bacteria assessed as residual activity at 1 uM using GRSRSRSRSRSR as substrate in presence of [gamma33P]ATP relative to control.
Assay [2] is filed under the species Sus scrofa. As to the kind of experiment: Inhibition of porcine brain CK1delta/epsilon assessed as residual activity at 10 uM using RRKHAAIGSpAYSITA as substrate in presence of [gamma33P]ATP relative to control.
Assay [3] is filed under the species Sus scrofa. The assay can be described thus: Inhibition of porcine brain CK1delta/epsilon assessed as residual activity at 1 uM using RRKHAAIGSpAYSITA as substrate in presence of [gamma33P]ATP relative to control.
In assay [4] the target is Dual specificity tyrosine-phosphorylation-regulated kinase 1A (Rattus norvegicus) (UniProt Q63470). The assay can be described thus: Inhibition of rat DYRK1A kinase domain (1 to 499 residues) expressed in bacteria assessed as residual activity at 1 uM using KKISGRLSPIMTEQ as substrate in presence of [gamma33P]ATP relative to control.
For assay [5], the target named is Dual specificity protein kinase CLK1 (Mus musculus) (UniProt P22518). The assay can be described thus: Inhibition of recombinant mouse CLK1 expressed in bacteria assessed as residual activity at 10 uM using GRSRSRSRSRSR as substrate in presence of [gamma33P]ATP relative to control.
Assay [6] has as its target T1, Cyclin-dependent kinase 5/CDK5 activator 1 (Homo sapiens) (UniProt Q00535+Q15078). As to the kind of experiment: Inhibition of recombinant human CDK5/p25 expressed in bacteria assessed as residual activity at 10 uM using histone H1 as substrate in presence of [gamma33P]ATP relative to control. The method, boiled down: (§1)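 Recombinant human CDK5/p25 expressed in bacteria was used with histone H1 as substrate in a ³³P radioassay. Residual activity (%) was measured at 10 µM and 1 µM compound, in triplicate.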

Assay [7] addresses T2, Glycogen synthase kinase-3 (Sus scrofa) (UniProt B2LUN4+I6LNT8). The assay can be described thus: Inhibition of porcine brain GSK3alpha/beta assessed as residual activity at 10 uM using YRRAAVPPSPSLSRHSSPHQSpEDEEE as substrate in presence of [gamma33P]ATP relative to control. The gist of the method:
(§2)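 Radiometric kinase assay (method A, ³³P). GSK-3α/β affinity-purified from porcine brain (Sus scrofa domesticus). Inhibitors tested at 10 µM and 1 µM. Result reported as % residual kinase activity. Assays run in triplicate.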

Assay [8] addresses Dual specificity tyrosine-phosphorylation-regulated kinase 1A (Rattus norvegicus) (UniProt Q63470). As to the kind of experiment: Inhibition of rat DYRK1A kinase domain (1 to 499 residues) expressed in bacteria assessed as residual activity at 10 uM using KKISGRLSPIMTEQ as substrate in presence of [gamma33P]ATP relative to control.
Assay [9] has as its target T2, Glycogen synthase kinase-3 (Sus scrofa). The assay can be described thus: Inhibition of porcine brain GSK3alpha/beta assessed as residual activity at 1 uM using YRRAAVPPSPSLSRHSSPHQSpEDEEE as substrate in presence of [gamma33P]ATP relative to control. The method, boiled down: as §2
The target of assay [10] is T1, Cyclin-dependent kinase 5/CDK5 activator 1 (Homo sapiens). The assay can be described thus: Inhibition of recombinant human CDK5/p25 expressed in bacteria assessed as residual activity at 1 uM using histone H1 as substrate in presence of [gamma33P]ATP relative to control. The method, boiled down: as §1
The target in assay [11] is T3, Dual specificity protein kinase CLK1 (Homo sapiens, UniProt P49759). The assay can be described thus: Inhibition of recombinant human N-terminal GST-tagged CLK1 (129 to end residues) expressed in baculovirus infected Sf9 insect cells assessed as residual activity at 10 uM using MBP as substrate measured after 60 mins by ADP-Glo luminescence assay relative to control.
Target sequence in this assay (P49759 whole entry, looked up): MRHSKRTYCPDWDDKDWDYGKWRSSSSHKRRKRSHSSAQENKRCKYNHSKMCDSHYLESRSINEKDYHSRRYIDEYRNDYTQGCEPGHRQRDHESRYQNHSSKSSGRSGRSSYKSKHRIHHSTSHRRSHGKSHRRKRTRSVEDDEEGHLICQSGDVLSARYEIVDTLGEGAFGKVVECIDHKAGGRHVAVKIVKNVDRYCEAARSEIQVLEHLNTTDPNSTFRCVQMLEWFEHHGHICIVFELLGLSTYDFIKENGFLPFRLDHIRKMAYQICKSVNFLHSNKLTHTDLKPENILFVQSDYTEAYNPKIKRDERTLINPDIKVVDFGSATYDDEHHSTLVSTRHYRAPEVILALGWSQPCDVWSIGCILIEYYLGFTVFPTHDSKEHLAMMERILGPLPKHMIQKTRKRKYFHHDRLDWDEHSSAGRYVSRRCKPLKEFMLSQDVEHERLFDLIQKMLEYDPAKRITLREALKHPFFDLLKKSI

Assay [12] has as its target T1, Cyclin-dependent kinase 5/CDK5 activator 1 (Homo sapiens). The assay can be described thus: Inhibition of recombinant human full-length N-terminal GST-tagged CDK5/p25 expressed in baculovirus infected Sf9 insect cells assessed as residual activity at 1 uM using histone H1 as substrate measured after 10 mins relative to control.
Assay [13] concerns the target T3, Dual specificity protein kinase CLK1. The assay can be described thus: Inhibition of recombinant human N-terminal GST-tagged CLK1 (129 to end residues) expressed in baculovirus infected Sf9 insect cells sing MBP as substrate measured after 60 mins by ADP-Glo luminescence assay.
Target sequence in this assay (P49759 whole entry): as the sequence (P49759 whole entry, looked up) above
Assay [14] addresses Dual specificity tyrosine-phosphorylation-regulated kinase 1A (Rattus norvegicus) (UniProt Q63470). As to the kind of experiment: Inhibition of recombinant full-length rat N-terminal GST-tagged DYRK1A was expressed in Escherichia coli assessed as residual activity at 1 uM using DYRKtide as substrate measured after 60 mins by ADP-Glo luminescence assay relative to control. On the technique in general: ADP-Glo first removes unused ATP, then detects ADP through luciferase.

The target of assay [15] is T3, Dual specificity protein kinase CLK1. The assay can be described thus: Inhibition of recombinant human N-terminal GST-tagged CLK1 (129 to end residues) expressed in baculovirus infected Sf9 insect cells assessed as residual activity at 1 uM using MBP as substrate measured after 60 mins by ADP-Glo luminescence assay relative to control.
Target sequence in this assay (P49759 whole entry, looked up): as above
Assay [16] concerns the target T1, Cyclin-dependent kinase 5/CDK5 activator 1 (Homo sapiens). As to the kind of experiment: Inhibition of recombinant human full-length N-terminal GST-tagged CDK5/p25 expressed in baculovirus infected Sf9 insect cells assessed as residual activity at 10 uM using histone H1 as substrate measured after 10 mins relative to control.
The target of assay [17] is T4, Casein kinase I (Homo sapiens) (UniProt Q9HCP0+P78368+P48730+P49674+P48729). As to the kind of experiment: Inhibition of CK1 (unknown origin) assessed as residual activity at 10 uM relative to control.
Assay [18] addresses T5, Glycogen synthase kinase-3 (Homo sapiens) (UniProt P49840+P49841). As to the kind of experiment: Inhibition of GSK3 (unknown origin) assessed as residual activity at 10 uM relative to control.
Assay [19] deals with T5, Glycogen synthase kinase-3 (Homo sapiens). As to the kind of experiment: Inhibition of GSK3 (unknown origin) assessed as residual activity at 1 uM relative to control.
The target of assay [20] is Dual specificity tyrosine-phosphorylation-regulated kinase 1A (Rattus norvegicus, UniProt Q63470). As to the kind of experiment: Inhibition of recombinant full-length rat N-terminal GST-tagged DYRK1A was expressed in Escherichia coli using DYRKtide as substrate measured after 60 mins by ADP-Glo luminescence assay.
The target of assay [21] is Dual specificity tyrosine-phosphorylation-regulated kinase 1A (Rattus norvegicus) (UniProt Q63470). As to the kind of experiment: Inhibition of recombinant full-length rat N-terminal GST-tagged DYRK1A was expressed in Escherichia coli assessed as residual activity at 10 uM using DYRKtide as substrate measured after 60 mins by ADP-Glo luminescence assay relative to control.

Assay [22] addresses T4, Casein kinase I (Homo sapiens). The assay can be described thus: Inhibition of CK1 (unknown origin) assessed as residual activity at 1 uM relative to control.
For assay [23], the target named is Dual specificity protein kinase CLK1 (Mus musculus, UniProt P22518). As to the kind of experiment: Inhibition of recombinant mouse CLK1 expressed in bacteria using GRSRSRSRSRSR as substrate in presence of [gamma33P]ATP.
Chain of Dual specificity protein kinase CLK1 (Mus musculus, UniProt P22518) (P22518 whole entry): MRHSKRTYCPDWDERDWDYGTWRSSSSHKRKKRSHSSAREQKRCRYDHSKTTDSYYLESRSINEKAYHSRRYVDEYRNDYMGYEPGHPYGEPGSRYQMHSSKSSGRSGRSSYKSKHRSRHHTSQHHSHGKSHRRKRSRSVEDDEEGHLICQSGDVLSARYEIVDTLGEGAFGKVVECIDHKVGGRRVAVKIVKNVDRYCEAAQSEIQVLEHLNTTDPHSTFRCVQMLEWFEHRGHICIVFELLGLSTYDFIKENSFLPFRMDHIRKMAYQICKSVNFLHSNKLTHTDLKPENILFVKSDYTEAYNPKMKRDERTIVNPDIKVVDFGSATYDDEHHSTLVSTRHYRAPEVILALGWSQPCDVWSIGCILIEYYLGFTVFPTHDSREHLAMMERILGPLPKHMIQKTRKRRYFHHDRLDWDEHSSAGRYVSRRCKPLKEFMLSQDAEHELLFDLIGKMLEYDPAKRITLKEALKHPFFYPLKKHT

T1 sequence (Q00535 whole entry): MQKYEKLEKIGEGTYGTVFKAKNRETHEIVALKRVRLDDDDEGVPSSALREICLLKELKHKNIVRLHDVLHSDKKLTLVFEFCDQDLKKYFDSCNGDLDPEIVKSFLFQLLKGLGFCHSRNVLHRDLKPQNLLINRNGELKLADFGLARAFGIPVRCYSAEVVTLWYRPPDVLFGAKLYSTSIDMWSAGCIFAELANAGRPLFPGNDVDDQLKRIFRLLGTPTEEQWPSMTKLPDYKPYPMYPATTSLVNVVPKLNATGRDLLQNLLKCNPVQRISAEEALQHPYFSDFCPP
T1 sequence (Q15078 99-307 partner limits assumed): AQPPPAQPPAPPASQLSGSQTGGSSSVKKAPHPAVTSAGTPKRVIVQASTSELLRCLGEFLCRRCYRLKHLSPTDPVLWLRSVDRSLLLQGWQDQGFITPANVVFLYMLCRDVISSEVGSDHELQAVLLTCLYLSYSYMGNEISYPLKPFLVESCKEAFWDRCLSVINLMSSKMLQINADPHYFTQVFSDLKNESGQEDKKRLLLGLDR
Chain of Dual specificity protein kinase CLK1 (Mus musculus) (P22518 whole entry, looked up): as the sequence (P22518 whole entry) above
T5 sequence (P49840 whole entry, looked up): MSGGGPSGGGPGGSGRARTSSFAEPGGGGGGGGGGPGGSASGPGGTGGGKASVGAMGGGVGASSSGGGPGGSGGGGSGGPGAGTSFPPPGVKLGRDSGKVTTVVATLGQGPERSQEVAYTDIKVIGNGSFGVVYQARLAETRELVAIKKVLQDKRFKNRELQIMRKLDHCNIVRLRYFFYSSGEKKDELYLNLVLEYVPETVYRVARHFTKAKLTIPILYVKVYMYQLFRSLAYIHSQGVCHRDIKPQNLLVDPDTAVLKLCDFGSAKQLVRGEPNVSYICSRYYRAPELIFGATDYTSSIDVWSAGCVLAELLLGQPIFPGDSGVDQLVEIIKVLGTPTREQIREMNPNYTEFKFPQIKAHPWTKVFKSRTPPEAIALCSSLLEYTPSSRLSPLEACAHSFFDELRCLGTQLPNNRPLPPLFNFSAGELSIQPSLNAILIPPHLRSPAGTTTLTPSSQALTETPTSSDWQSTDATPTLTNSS
T5 sequence (P49841 whole entry, looked up): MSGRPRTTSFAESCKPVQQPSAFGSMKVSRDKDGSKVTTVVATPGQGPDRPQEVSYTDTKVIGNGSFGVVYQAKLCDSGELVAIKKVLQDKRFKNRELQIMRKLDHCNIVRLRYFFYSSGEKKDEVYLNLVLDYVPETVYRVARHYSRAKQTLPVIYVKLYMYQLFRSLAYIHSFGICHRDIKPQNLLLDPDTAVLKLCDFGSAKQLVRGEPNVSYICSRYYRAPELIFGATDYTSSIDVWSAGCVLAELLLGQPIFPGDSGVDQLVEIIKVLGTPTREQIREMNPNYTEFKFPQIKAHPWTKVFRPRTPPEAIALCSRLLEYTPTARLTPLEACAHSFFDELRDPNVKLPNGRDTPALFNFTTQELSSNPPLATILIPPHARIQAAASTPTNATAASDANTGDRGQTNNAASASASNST

Take `Nc1ncc2cc3cnccc3c([N+](=O)[O-])c2n1`: the Activity in assay [1] worked out at 6%; in assay [2] it was 9%; in assay [3], 41%; in assay [4], 36%; in assay [5], 2%; in assay [6], 56%. The Activity in assay [7] is 25%; in [8] it was 5%; in assay [9] it was 74%; in assay [10], 88%.

Regarding `CC(C)N(CNc1ncc2cc3cnccc3c([N+](=O)[O-])c2n1)C(C)C`, the Activity in assay [1] worked out at 44%; in assay [2] it was 38%; in assay [3] it was 74%; in [4] it was 69%; in assay [5], 5%; in assay [6], 61%. The Activity in assay [7] came out at 1%; in assay [8], 46%; in [9], 53%; in assay [10] it was 99%.

By IC50 is commonly meant the midpoint of a concentration-inhibition curve. With `Nc1ncc2ccc3ccncc3c2n1`, the Activity in assay [11] worked out at 9%; in assay [12], 100%; in assay [14], 71%; in assay [15], 48%; in [16] it was 63%; in assay [17] it was 22%. The Activity in assay [18] worked out at 75%; in assay [19] it was 98%; in assay [21], 25%; in assay [22], 64%. The IC50 came out at 1480 nM in assay [13] and 2180 nM in assay [20].

On to `CN(C)CNc1ncc2cc3cnccc3c([N+](=O)[O-])c2n1`, for which the Activity in assay [1] worked out at 13%; in assay [2], 38%; in assay [3], 100%; in assay [4], 39%; in [5], 6%; in [6], 41%. The Activity was determined as 15% in assay [7], 4% in assay [8], 73% in assay [9] and 99% in assay [10]. Also, in assay [23], the IC50 was determined as 87 nM.

Regarding `CC(C)N(/C=N/c1ncc2cc3cnccc3c([N+](=O)[O-])c2n1)C(C)C`, the Activity is 53% in assay [1]; 60% in assay [2]; 96% in assay [3]; 95% in [4]; 1% in [5]; 45% in assay [6]. Further, the Activity was found to be 15% in [7], 46% in [8], 73% in [9] and 100% in assay [10].

On to `CN(C)/C=N/c1ncc2cc3cnccc3c([N+](=O)[O-])c2n1`, for which the Activity was found to be 33% in [1]; 53% in assay [2]; 100% in assay [3]; 100% in assay [4]; 3% in assay [5]; 59% in assay [6]. The Activity in assay [7] turned out to be 30%; in [8] it was 31%; in [9] it was 86%; in assay [10] it was 94%.
